Measurements taken from the array DNA melting data of Ke et al. (doi:10.1101/2024.01.08.574731).

Assays:
[1] = folding enthalpy; higher = less favourable; fluorescence melt of hairpins on a sequencing array, two-state fit; conditions: sodium 0.088 M
Method in brief: (§1)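 In 50 mM Na-HEPES pH 8.0 containing 25 mM NaCl, hairpins from the library on a sequenced MiSeq flow cell were imaged for Cy3 fluorescence at 2.5 °C steps up to 60 °C, with Cy3 and quencher oligos annealed. After normalisation to pre-quench Cy3 and to control constructs, two-state fits with bootstrapping gave melting temperature and folding enthalpy. Four replicates were combined by inverse-variance weighting, and fitted temperatures were shifted up by 9.35 °C to match UV melts.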

[2] = melting temperature; fluorescence melt of hairpins on a sequencing array, two-state fit, raised by 9.35 °C to match UV melts; conditions: sodium 0.088 M
Method in brief: as §1

Sequence | folding enthalpy [1] [kcal/mol] | Tm [2] [°C]
GGCACTGGAAACAGTGTC (.(((((....))))).) | -37.8 | 54.1
GGCAGAGCGAAAGCTGCC (((..(((....)))))) | -28.6 | 61.9
GGCAGCGAAAGCTAGGCC ((((((....)))..))) | -28.6 | 55.3
GGCAGCGAAAGCTGGGCC ((((((....)))..))) | -13.1 | 52
GGCAGCGAAAGCTGTGCC ((((((....)))..))) | -13.2 | 51
GGCAGCGGAAACACCGCC (((.(.(....).).))) | -11.1 | 34.9
GGCAGCGGAAACGCTACC ((.((((....)))).)) | -22.8 | 54
GGCAGGAAACTGCC (((((....))))) | -31.6 | 65.6
GGCAGGCCGAAAGGCGCC (((..(((....)))))) | -21.3 | 59.6
GGCAGTCGAAAGACGCC (((.(((....)))))) | -26.6 | 65
GGCAGTTCGAAAGAAGCC (((..(((....)))))) | -16.3 | 34.5
GGCATACGAAAGTACGCC (((.(((....))).))) | -32.1 | 51.8
GGCATAGGAAACTACGCC (((.(((....))).))) | -28.2 | 41.1
GGCATATCGAAAGATGCC (((..(((....)))))) | -29 | 50.1
GGCATCCGAAAGGAAGCC (((.(((....))).))) | -42.9 | 59.2
GGCATCGAAAGATCGCC ((((((....))).))) | -24.4 | 50.4
GGCATCGAAAGATCGGCC ((((((....)))..))) | -23.7 | 41.1
GGCATCGAAAGATGCGCC ((((((....)))..))) | -8.72 | 57.3
GGCATCGGAAACAACGCC (((.(.(....).).))) | -9.26 | 27.4

Sequence | folding enthalpy [1] [kcal/mol] | Tm [2] [°C]
GGCATCGGAAACAATGCC (((((.(....).))))) | -30.4 | 46.7
GGCATCTCGAAAGAGGCC (((..(((....)))))) | -26.6 | 51.2
GGCATTGCGAAAGCAGCC (((..(((....)))))) | -16.4 | 50.7
GGCATTGGAAACGATGTC (.(((.(....).))).) | -25.7 | 35.1
GGCCAAGCGAAAGCTGCC (((..(((....)))))) | -21.7 | 54.3
GGCCACGAAAGTGAGCC ((((((....))).))) | -27.1 | 65.8
GGCCACGAAAGTGAGGCC ((((((....)))..))) | -26.9 | 58.3
GGCCACGAAAGTGCGCC ((((((....))).))) | -32.8 | 63.6
GGCCACGAAAGTGCTGCC ((((((....)))..))) | -20.4 | 48.8
GGCCACGGAAACATGGCC (((((.(....).))))) | -49.2 | 53.3
GGCCACGGAAACGCAGCC (((..((....))..))) | -20.5 | 39.5
GGCCAGAAATGGCC (((((....))))) | -29 | 67.5
GGCCAGCCGAAAGGCGCC (((..(((....)))))) | -13.4 | 55.1
GGCCAGGGAAACCTAGCC (((.(((....))).))) | -28.4 | 43.2
GGCCATCCGAAAGGAGCC (((..(((....)))))) | -20.1 | 42.8
GGCCATCGAAAGATTGCC (((.(((....))).))) | -26.3 | 49.3
GGCCATGGAAACACAGCC (((..((....))..))) | -13.5 | 27.6
GGCCATGGAAACATGACC ((.((((....)))).)) | -29.2 | 47.6
GGCCATGGAAACGTGGTC (.(((.(....).))).) | -33.2 | 45.2
